Assays:
[1] = Antiepileptic activity in male CF1 mice 4 hr after administration measured in neurological toxicity (Tox) test at a dose of 300 mg/kg (no. of animals treated /protected); activity value is 0/2; type: functional, Mus musculus
[2] = Antiepileptic activity in male CF1 mice 4 hr after administration measured in subcutaneous pentylenetetrazole (scMet) test at a dose of 300 mg/kg; activity value is 0/1; type: functional, Mus musculus
[3] = Antiepileptic activity in male CF1 mice 30 min after administration measured in subcutaneous pentylenetetrazole (scMet) test at a dose of 300 mg/kg (no. of animals treated /protected); activity value is 1/1; type: functional, Mus musculus
[4] = Dose at which anticonvulsant activity was observed in mice; type: functional, Mus musculus
[5] = Antiepileptic activity in male CF1 mice 30 min after administration measured in maximum electroshock seizure(MES) test at a dose of 300 mg/kg (no. of animals treated /protected); activity value is 1/1; type: functional, Mus musculus
[6] = Antiepileptic activity in male CF1 mice 4 hr after administration measured in maximum electroshock seizure(MES) test at a dose of 300 mg/kg (no. of animals treated /protected); activity value is 1/1; type: functional, Mus musculus
[7] = Antiepileptic activity in male CF1 mice 30 min after administration measured in neurological toxicity (Tox) test at a dose of 300 mg/kg (no. of animals treated /protected); activity value is 0/4; type: functional, Mus musculus
Rattus norvegicus [8] = experiment: Intraperitoneal dose (100 mg/Kg) reducing rat corneal kindling 0.5 hr after administration.; type: functional
Summary of the method: (§1)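 Sprague-Dawley rats (85–95 g initial) were kindled with 4 s, 8 mA corneal stimulations (butacaine anesthesia) to 10 consecutive stage 5 seizures. After a vehicle shock and a 2-day shock-free period, test drug was given ip or po and a single shock applied at time of peak effect. Seizures were scored on a modified Racine 0–5 scale. ED50 is the dose reducing severity by 50% (Litchfield–Wilcoxon).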

Rattus norvegicus [9] = experiment: Average seizure score for the rat cornea 0.5 hr after intraperitoneal administration of 200 mg/Kg of compound; type: functional; summary of the method: as §1
[10] = Time of peak anticonvulsant effect in CF1 MICE after ip administration.; type: functional, Mus musculus
Summary of the method: (§2)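 Male CF1 mice (ca. 24–34 g), compound in 0.5% methylcellulose suspension given ip or po; time (h) at which MES protection (against tonic hind limb extension) peaked was recorded and used for ED50 determination.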

Rattus norvegicus [11] = experiment: Intraperitoneal dose (200 mg/Kg) reducing rat corneal kindling 0.5 hr after administration.; type: functional; summary of the method: as §1
Rattus norvegicus [12] = experiment: Average seizure score for the rat cornea 0.5 hr after intraperitoneal administration of 100 mg/Kg of compound; type: functional; summary of the method: as §1
[13] = Dose elevating electroshock induced seizure by 20% in CF1 mice after ip administration.; type: functional, Mus musculus
Summary of the method: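 In CF1 male mice (ca. 24–34 g), compound was given ip in 0.5% methylcellulose. The current giving hind limb extension in 50% of mice was found by the up-and-down method, with 15–25 mice per group and a vehicle control group run with each experimental group. At least three doses were tested. The dose raising threshold current by 20% was taken from a plot of dose against % threshold increase.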

Rattus norvegicus [14] = experiment: Average seizure score for the rat cornea 0.5 hr after intraperitoneal administration of 250 mg/Kg of compound; type: functional; summary of the method: as §1
Rattus norvegicus [15] = experiment: Dose reducing the seizure severity in rat cornea 1 hr after peroral administration.; type: ADME, organism-based; settings: po; summary of the method: as §1
Rattus norvegicus [16] = experiment: Average seizure score for the rat cornea 0.5 hr after intraperitoneal administration of 150 mg/Kg of compound; type: functional; summary of the method: as §1
Rattus norvegicus [17] = experiment: Intraperitoneal dose (0 mg/Kg) reducing rat corneal kindling 0.5 hr after administration.; type: functional
Summary of the method: (§3)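 Sprague-Dawley rats (85–95 g initial weight) kindled by corneal stimulation (4 s, 8 mA) twice daily for 5 to 6 days, then once daily until 10 consecutive stage 5 seizures. Butacaine sulfate 1% applied to the cornea as a topical anaesthetic. After a vehicle shock and a 2-day shock-free period, drug given ip, then a single shock at the time of peak effect. Scored on the modified Racine scale (0–5).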

[18] = Time of peak neurotoxic effect in CF1 mice; type: ADME; settings: mouse, in vivo
Summary of the method: (§4)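 Male CF1 mice (ca. 24–34 g), compound ip in 0.5% methylcellulose suspension; neurological deficit assessed by rotorod test, time (h) of peak neurotoxic effect recorded for TD50 determination.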

Rattus norvegicus [19] = experiment: Average seizure score for the rat cornea 0.5 hr after intraperitoneal administration of 0 mg/Kg of compound; type: functional; summary of the method: as §3
Rattus norvegicus [20] = experiment: Intraperitoneal dose (150 mg/Kg) reducing rat corneal kindling 0.5 hr after administration.; type: functional; summary of the method: as §1
[21] = Dose protecting 50% of the mice from tonic hind limb extension at the time of […] after ip administration.; type: functional; settings: Mus musculus, Hindlimb
Summary of the method: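 Phase II quantification in CF1 male mice (ca. 24–34 g), dosing ip or po in 0.5% methylcellulose suspension. ED50 is protection from tonic hind limb extension in MES. TD50 is rotorod neurotoxicity. Both were read at time of peak effect and derived by Litchfield–Wilcoxon with 95% confidence limits.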

[22] = Time of peak anticonvulsant effect in CF1 mice; type: functional, Mus musculus; summary of the method: as §2
Rattus norvegicus [23] = experiment: Dose reducing the seizure severity in rat cornea 0.5 hr after peroral administration.; type: functional; settings: po; summary of the method: as §1
Rattus norvegicus [24] = experiment: Intraperitoneal dose (250 mg/Kg) reducing rat corneal kindling 0.5 hr after administration.; type: functional; summary of the method: as §1
[25] = Time of peak neurotoxic effect in CF1 MICE after ip administration.; type: ADME, organism-based; settings: mouse, in vivo; summary of the method: as §4

Structure (SMILES): COC(=O)C1C(=O)C=C(NCc2ccc(Cl)cc2)CC1C (stereo not given)
- Activity [1]: 0
- Activity [2]: 0
- Activity [3]: 1
- Dose [4]: >100 mg/kg
- Activity [5]: 1
- Activity [6]: 1
- Activity [7]: 0

Structure (SMILES): CCCC(CCC)C(=O)O [VALPROIC ACID]
- Reduction (Rattus norvegicus [8]): 49%
- Average seizure score (Rattus norvegicus [9]): 0.1
- TPE [10]: 0.5
- Reduction (Rattus norvegicus [11]): 98%
- Average seizure score (Rattus norvegicus [12]): 2.6
- Dose [13]: 132 mg/kg
- Average seizure score (Rattus norvegicus [14]): 0.5
- ED50 (Rattus norvegicus [15]): 117 mg/kg
- Average seizure score (Rattus norvegicus [16]): 1.2
- Reduction (Rattus norvegicus [17]): 0%
- TPE [18]: 0.25
- Average seizure score (Rattus norvegicus [19]): 5
- Reduction (Rattus norvegicus [20]): 76%
- ED50 [21]: 248 mg/kg
- TPE [22]: 0.25
- ED50 (Rattus norvegicus [23]): 96 mg/kg
- Reduction (Rattus norvegicus [24]): 90%
- TPE [25]: 0.5
